Experimental data pooled from the literature.
Lines come from different studies, so protocols differ.
Target: Tau-tubulin kinase 2 (TTBK2, Homo sapiens, UniProt Q6IQ55)
Effect on: enzyme activity
Mode: inhibitor

COc1cc(/C=C/C(=O)CC(=O)/C=C/c2ccc(O)c(OC)c2)ccc1O  activity vs control (1 µM): 115%
FC(F)(F)Oc1cccc(-c2cnc3ccc(-c4ccncc4)nn23)c1  activity vs control (radiometric; 1 µM): 96%
COc1cc(Cl)c(C(=O)N[C@@H](CN[C@H]2CC[C@@H](N)CC2)Cc2ccc(C#N)cc2)cc1-c1ccc(CN[C@H](C)c2ccc(C)cc2)o1  remaining activity (1 µM): 96%
CC(C)(C)c1nc(-c2cccc(NS(=O)(=O)c3c(F)cccc3F)c2F)c(-c2ccnc(N)n2)s1  remaining activity (radiometric; 1 µM): 104%
O=C(Nc1cnn(-c2csc(C(=O)NC3COC3)c2)c1)Nc1ccccc1Cl  remaining activity (5 µM): 107%
CC(C)(O)[C@H]1CC[C@H](Nc2ccc3ncc(-c4cccc(C(F)(F)F)c4)n3n2)CC1  remaining activity (1 µM): 94.4%
O=C(Nc1cnn(-c2csc(C(=O)NC3COC3)c2)c1)Nc1c(F)cccc1Cl  remaining activity (5 µM): 104%
Cc1ccc(C(=O)NCc2ccsc2)cc1C#Cc1cn(C(C)C)c2ncnc(N)c12  activity vs control (1 µM): 87%
CC(C)(C)c1nc2c(s1)c1nc(N)ncc1c1ccc(NS(=O)(=O)c3c(F)cccc3F)c(F)c12  remaining activity (radiometric; 1 µM): 104%
COc1cc(Nc2cnc(C#N)c(O[C@H](C)CN(C)C)n2)ncc1-c1cnn(C)c1  remaining activity (radiometric; 1 µM): 100%
CN1CC(Oc2cnc(C#N)cc2-c2ccn3nc(NC(=O)C4CC4)cc3c2)C1  inhibition (1 µM): 13%
